# Measurements as given in publication PMC3949138 (Journal of veterinary pharmacology and therapeutics, 2013).
# Where “and” joins values, the source holds several entries; their conditions need not be identical. Equal entries are not always repeated. Where two headings read alike, the source gives them in different places.
# Columns and labels:
# [1] = ref Kelly et al., 2005, cited from earlier work
# [2] = system: dogs; settings: dog, in vivo; cited from earlier work
# [3] = system: cats; test: Tolerability monitoring in cats; assay type: in vivo
# Procedure, shortened: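 Six cats dosed in the crossover (2 mg/kg IV in DMSO; 250 mg/m2 PO capsules) had physical examinations. CBC (14 parameters) and serum biochemistry (16 values) were taken 1 week before, 24 h after and 1 week after each dose. Daily food intake was recorded for 1 week before and after each dosage; days compared by […].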
# [4] = system: acetylated histone (H3K9,14); assay type: in vivo, cats
# [5] = Serum pharmacokinetics of SAHA in cats after IV and PO administration; assay type: in vivo
# Procedure, shortened: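 Six adult SPF cats (3 female, 3 male, 10–18 months) in a randomized crossover with 1-week washout: 2 mg/kg IV (20 mg/mL in DMSO) or 250 mg/m2 PO in gelatin capsules. Serum without anticoagulant at set times up to 1440 min, stored at −70 °C. d5-SAHA internal standard at 1000 ng/mL final; acetonitrile extraction; C18 UPLC, positive-ion ESI MS/MS; LOQ 2.26 ng/mL; non-compartmental parameters.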
# [6] = ref Sandhu et al., 2007, cited from earlier work
# [7] = after IV administration of the SAHA/DMSO mixture
# [8] = cats n=6, 250 mg/m2 PO, mean ± SD
smiles,measurement,setting,value
"O=C(CCCCCCC(=O)Nc1ccccc1)NO [SAHA, Suberoylanilidehydroxamic acid]",half-life following IV administration,"[1]; humans, IV, 2003, Kelly et al.",21 to 58 min
same,bioavailability,"[1]; patients with advanced cancer, estimated",43%
same,no observed adverse effects level (NOAEL),[2],60 mg/kg
same,overall tolerability,"[3]; 2 mg/kg IV and 250 mg/m2 PO, domestic cats",well tolerated
same,change in daily food intake following drug administration,[3]; 1 week before and 1 week after each dosage (IV and PO),No significant change
same,duration of moderate bleeding from venipuncture sites,[3]; [7],up to 5 minutes
same,moderate bleeding from venipuncture sites (cats affected),[3]; [7],2/6
same,open-mouth breathing (cats affected),[3]; immediately following 2 mg/kg IV injection in DMSO,2/6
same,acetylated histone protein in blood leukocytes (acetyl H3/total H3),"[4]; 4 cats, 2 mg/kg IV and 250 mg/m2 PO",An increase in acetylated histone protein was detected
same,time for acetylated histone protein to return to baseline,"[4]; 4 cats, after IV and PO administration",approximately 2 hours
same,histone acetylation in peripheral blood mononuclear cells,"[4]; single cat #11-245, 60 mg/kg PO, 0, 60, 120, 1440 min",demonstrated a pharmacodynamic effect which roughly correlated with pharmacokinetics
same,Cmax,"[5]; both, cat, serum, po, 250 mg/m2",~0.16 µM
same,AUC,"[5]; both, serum, iv, 2 mg/kg",0.15 ± 0.04 µg·h/mL
same,AUC(0-inf),"[5]; both, serum, iv, 2 mg/kg",0.15 ± 0.05 µg·h/mL
same,clearance,"[5]; both, serum, iv, 2 mg/kg",14 L/h/kg
same,half-life,"[5]; both, serum, iv, 2 mg/kg",9 min
same,half-life,"[5]; both, serum, po, 2 mg/kg",120 ± 60 min
same,AUC,"[5]; both, serum, po, 250 mg/m2",0.266 µM·h and 70 ng·h/mL
same,AUC(0-inf),"[5]; both, serum, po, 250 mg/m2",0.08 ± 0.02 µg·h/mL
same,Cmax,"[5]; both, serum, po, 250 mg/m2",0.16 µM
same,bioavailability,"[5]; both, serum, po, 250 mg/m2",8 ± 4%
same,Cmax,"[5]; cat, serum, po, 60 mg/kg",0.0501 µg/mL
same,T1/2λz (elimination half-life),"[5]; cats n=6, 2 mg/kg IV in DMSO, serum, mean ± SD",9 ± 1.8 min
same,Percent Extrapolated (of AUC),"[5]; cats n=6, 2 mg/kg IV, mean ± SD",0.6 ± 0.2%
same,Cmaxobs (observed maximum serum concentration),[5]; [8],0.0417 µg/mL and 0.04 ± 0.01 µg/mL
same,Percent Extrapolated (of AUC),[5]; [8],17 ± 7%
same,Tmaxobs (time to observed maximal serum concentration),[5]; [8],36 ± 18 min
same,oral bioavailability,[6]; dog,1.8%
same,terminal elimination half-life,"[6]; dogs, 2 mg/kg IV",12 min
same,AUC0-τ,"[6]; dogs, 20 mg/kg oral",420 nM·h
same,Cmax,"[6]; read-out: average Cmax, dogs, 20 mg/kg oral",0.26 µM
